# Laboratory results: the M2OR odorant receptor database
# Key:
# Conditions in all cases: stereoisomer not certain
# OR1G1 (Homo sapiens) = target: T1, OR1G1 (Homo sapiens) (UniProt P47890)
# T1 sequence (whole entry): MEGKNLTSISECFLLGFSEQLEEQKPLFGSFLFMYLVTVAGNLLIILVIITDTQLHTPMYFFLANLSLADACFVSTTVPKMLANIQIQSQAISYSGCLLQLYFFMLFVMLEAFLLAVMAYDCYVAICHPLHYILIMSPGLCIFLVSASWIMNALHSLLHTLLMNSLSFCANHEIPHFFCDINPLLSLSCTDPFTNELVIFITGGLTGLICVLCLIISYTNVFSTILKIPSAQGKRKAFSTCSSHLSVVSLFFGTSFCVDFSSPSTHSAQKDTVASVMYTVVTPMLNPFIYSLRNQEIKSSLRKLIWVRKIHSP
# Method in brief: (§1)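 Assay methods differ from source to source, frequently being transient luciferase assays in mammalian cell lines. For each receptor–molecule pair, the label responsive (active) applies when the original authors judged the measured signal statistically different from baseline, and non-responsive (inactive) applies otherwise.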
# OR1F12P (Homo sapiens) = target: T2, OR1F12P (Homo sapiens) (UniProt Q8NHA8)
# T2 sequence (whole entry): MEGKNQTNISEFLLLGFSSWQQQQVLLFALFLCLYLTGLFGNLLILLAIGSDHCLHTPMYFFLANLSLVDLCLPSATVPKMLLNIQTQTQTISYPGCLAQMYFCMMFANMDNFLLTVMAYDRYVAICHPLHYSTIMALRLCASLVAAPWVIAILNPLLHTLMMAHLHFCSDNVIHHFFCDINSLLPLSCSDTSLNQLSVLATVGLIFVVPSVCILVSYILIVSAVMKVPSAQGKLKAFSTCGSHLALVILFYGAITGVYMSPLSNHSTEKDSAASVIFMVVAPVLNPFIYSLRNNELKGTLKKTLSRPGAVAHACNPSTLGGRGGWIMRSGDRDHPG
# Method in brief: as §1
# OR1I1 (Homo sapiens) = target: T3, OR1I1 (Homo sapiens) (UniProt O60431)
# T3 sequence (whole entry): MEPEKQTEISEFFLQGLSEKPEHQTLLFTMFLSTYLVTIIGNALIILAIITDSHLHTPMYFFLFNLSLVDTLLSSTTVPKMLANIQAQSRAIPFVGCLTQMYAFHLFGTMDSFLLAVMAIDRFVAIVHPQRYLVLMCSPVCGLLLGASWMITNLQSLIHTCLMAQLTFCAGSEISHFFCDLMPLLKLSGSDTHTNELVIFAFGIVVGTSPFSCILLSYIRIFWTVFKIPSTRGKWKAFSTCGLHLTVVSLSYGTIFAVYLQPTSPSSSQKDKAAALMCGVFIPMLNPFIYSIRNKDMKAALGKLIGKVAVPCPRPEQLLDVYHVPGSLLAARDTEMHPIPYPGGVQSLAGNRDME
# Method in brief: as §1
# OR1J1 (Homo sapiens) = target: T4, OR1J1 (Homo sapiens) (UniProt Q8NGS3)
# T4 sequence (whole entry): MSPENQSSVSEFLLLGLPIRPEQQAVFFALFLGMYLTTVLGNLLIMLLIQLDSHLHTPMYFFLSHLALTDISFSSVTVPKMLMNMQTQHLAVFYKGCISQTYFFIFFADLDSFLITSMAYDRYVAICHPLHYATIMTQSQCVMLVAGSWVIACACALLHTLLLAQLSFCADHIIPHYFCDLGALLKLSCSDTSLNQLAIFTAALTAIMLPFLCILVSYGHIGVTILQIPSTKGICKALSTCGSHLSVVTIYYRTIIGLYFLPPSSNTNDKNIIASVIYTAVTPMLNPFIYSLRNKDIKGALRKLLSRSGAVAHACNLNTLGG
# Method in brief: as §1
# OR1J2 (Homo sapiens) = target: T5, OR1J2 (Homo sapiens) (UniProt Q8NGS2)
# T5 sequence (whole entry): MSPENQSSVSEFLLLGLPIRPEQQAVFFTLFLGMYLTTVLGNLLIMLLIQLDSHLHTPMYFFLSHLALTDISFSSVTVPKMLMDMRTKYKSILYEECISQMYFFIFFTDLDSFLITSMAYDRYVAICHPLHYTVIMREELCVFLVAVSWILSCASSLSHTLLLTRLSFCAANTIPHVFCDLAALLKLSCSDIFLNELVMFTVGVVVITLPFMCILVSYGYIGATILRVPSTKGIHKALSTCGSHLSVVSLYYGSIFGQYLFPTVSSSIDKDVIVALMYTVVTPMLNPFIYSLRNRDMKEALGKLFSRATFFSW
# Method in brief: as §1
# OR1J4 (Homo sapiens) = target: T6, OR1J4 (Homo sapiens) (UniProt Q8NGS1)
# T6 sequence (whole entry): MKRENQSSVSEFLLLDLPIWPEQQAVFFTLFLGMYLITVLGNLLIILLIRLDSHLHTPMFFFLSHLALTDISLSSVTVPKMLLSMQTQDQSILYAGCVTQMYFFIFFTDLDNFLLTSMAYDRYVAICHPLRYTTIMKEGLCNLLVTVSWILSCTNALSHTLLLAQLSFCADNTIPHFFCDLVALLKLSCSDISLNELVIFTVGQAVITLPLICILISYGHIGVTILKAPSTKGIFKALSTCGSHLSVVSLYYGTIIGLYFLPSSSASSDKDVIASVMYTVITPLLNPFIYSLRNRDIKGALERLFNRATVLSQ
# Method in brief: as §1
# OR1K1 (Homo sapiens) = target: T7, OR1K1 (Homo sapiens) (UniProt Q8NGR3)
# T7 sequence (whole entry): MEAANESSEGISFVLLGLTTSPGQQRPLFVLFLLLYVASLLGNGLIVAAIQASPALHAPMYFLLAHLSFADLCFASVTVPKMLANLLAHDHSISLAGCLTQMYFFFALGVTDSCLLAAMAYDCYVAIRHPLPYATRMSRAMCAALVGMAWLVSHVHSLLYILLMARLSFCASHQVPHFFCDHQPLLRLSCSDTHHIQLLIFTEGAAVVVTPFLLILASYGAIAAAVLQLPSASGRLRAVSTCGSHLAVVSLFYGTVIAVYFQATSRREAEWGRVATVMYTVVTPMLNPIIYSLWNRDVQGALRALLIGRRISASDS
# Method in brief: as §1
# OR1L1 (Homo sapiens) = target: T8, OR1L1 (Homo sapiens) (UniProt Q8NH94)
# T8 sequence (whole entry): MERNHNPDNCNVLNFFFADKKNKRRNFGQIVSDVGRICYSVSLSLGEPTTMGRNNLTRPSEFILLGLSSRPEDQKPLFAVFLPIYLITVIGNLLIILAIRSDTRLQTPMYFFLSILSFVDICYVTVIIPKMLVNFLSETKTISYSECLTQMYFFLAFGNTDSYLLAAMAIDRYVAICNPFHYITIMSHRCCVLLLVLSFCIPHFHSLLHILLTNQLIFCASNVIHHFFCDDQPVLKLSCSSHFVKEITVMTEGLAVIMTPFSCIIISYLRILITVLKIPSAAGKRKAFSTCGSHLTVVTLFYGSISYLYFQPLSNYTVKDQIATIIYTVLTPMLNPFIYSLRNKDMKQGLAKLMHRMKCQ
# Method in brief: as §1
# OR1L3 (Homo sapiens) = target: T9, OR1L3 (Homo sapiens) (UniProt Q8NH93)
# T9 sequence (whole entry): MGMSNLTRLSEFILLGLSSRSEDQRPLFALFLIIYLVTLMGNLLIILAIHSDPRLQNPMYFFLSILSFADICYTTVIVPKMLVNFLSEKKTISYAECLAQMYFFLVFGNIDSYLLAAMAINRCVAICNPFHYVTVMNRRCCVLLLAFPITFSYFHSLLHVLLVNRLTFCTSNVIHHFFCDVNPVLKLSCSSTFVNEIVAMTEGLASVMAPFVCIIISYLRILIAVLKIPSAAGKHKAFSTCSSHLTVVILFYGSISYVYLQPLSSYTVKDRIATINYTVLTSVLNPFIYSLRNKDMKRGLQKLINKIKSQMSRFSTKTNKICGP
# Method in brief: as §1
# OR1L4 (Homo sapiens) = target: T10, OR1L4 (Homo sapiens) (UniProt Q8NGR5)
# T10 sequence (whole entry): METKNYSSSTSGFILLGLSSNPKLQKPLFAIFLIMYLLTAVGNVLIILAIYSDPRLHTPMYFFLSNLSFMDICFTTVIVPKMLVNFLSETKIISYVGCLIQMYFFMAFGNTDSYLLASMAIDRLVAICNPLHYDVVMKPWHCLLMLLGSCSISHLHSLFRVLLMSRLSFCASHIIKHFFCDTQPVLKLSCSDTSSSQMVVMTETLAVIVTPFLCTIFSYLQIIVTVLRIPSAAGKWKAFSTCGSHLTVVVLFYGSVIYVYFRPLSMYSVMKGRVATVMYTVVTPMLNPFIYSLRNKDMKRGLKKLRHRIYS
# Method in brief: as §1
# OR1L6 (Homo sapiens) = target: T11, OR1L6 (Homo sapiens) (UniProt Q8NGR2)
# T11 sequence (whole entry): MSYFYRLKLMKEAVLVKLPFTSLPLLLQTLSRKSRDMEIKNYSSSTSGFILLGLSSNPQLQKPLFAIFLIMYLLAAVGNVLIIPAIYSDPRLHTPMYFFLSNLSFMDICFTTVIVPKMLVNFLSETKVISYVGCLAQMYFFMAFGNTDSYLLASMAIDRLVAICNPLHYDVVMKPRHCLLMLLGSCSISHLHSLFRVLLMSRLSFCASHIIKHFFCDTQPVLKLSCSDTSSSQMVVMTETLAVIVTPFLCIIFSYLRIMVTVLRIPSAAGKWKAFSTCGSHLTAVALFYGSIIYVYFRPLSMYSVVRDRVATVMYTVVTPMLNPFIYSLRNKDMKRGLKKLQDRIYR
# Method in brief: as §1
# OR1L8 (Homo sapiens) = target: T12, OR1L8 (Homo sapiens) (UniProt Q8NGR8)
# T12 sequence (whole entry): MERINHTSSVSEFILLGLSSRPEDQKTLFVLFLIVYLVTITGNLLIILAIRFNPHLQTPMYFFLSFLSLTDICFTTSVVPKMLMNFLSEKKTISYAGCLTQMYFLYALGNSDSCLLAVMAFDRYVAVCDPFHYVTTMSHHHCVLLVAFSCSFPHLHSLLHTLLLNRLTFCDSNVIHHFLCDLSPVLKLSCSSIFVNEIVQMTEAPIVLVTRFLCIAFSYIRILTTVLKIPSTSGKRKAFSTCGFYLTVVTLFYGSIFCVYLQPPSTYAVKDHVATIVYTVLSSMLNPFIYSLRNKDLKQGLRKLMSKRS
# Method in brief: as §1
# OR1M1 (Homo sapiens) = target: T13, OR1M1 (Homo sapiens) (UniProt Q8NGA1)
# T13 sequence (whole entry): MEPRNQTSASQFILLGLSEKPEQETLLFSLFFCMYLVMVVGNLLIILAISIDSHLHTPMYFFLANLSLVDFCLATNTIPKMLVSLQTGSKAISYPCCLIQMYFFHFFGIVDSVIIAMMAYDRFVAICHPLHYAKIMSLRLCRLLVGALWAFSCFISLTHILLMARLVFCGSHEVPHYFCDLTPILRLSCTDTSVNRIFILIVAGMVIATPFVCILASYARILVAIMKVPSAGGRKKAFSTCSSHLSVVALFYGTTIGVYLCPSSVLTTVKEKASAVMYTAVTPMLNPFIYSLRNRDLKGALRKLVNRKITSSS
# Method in brief: as §1
# OR1N1 (Homo sapiens) = target: T14, OR1N1 (Homo sapiens) (UniProt Q8NGS0)
# T14 sequence (whole entry): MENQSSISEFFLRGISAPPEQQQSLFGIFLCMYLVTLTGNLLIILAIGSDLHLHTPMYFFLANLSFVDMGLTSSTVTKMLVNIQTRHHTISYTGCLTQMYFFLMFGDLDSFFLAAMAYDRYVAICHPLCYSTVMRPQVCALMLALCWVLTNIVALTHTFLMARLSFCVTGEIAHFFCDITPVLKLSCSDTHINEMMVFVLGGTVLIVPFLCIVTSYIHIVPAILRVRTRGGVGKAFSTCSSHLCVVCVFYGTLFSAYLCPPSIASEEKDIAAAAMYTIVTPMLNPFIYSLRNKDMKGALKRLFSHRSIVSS
# Method in brief: as §1
structure (smiles),measurement,setting,value
CC(C)=CCCC(C)=CC#N,odorant receptor agonist call,OR1G1 (Homo sapiens),inactive
C=C(C)C1CC=C(C)CC1 (configuration not stated),odorant receptor agonist call,OR1G1 (Homo sapiens),active
CCCCCCCCCCC(C)=O,odorant receptor agonist call,OR1G1 (Homo sapiens),inactive
CCCCCC(S)C(C)CO (configuration not stated),odorant receptor agonist call,OR1F12P (Homo sapiens),inactive
same,odorant receptor agonist call,OR1G1 (Homo sapiens),inactive
same,odorant receptor agonist call,OR1I1 (Homo sapiens),inactive
same,odorant receptor agonist call,OR1J1 (Homo sapiens),inactive
same,odorant receptor agonist call,OR1J2 (Homo sapiens),inactive
same,odorant receptor agonist call,OR1J4 (Homo sapiens),inactive
same,odorant receptor agonist call,OR1K1 (Homo sapiens),inactive
same,odorant receptor agonist call,OR1L1 (Homo sapiens),inactive
same,odorant receptor agonist call,OR1L3 (Homo sapiens),inactive
same,odorant receptor agonist call,OR1L4 (Homo sapiens),inactive
same,odorant receptor agonist call,OR1L6 (Homo sapiens),inactive
same,odorant receptor agonist call,OR1L8 (Homo sapiens),inactive
same,odorant receptor agonist call,OR1M1 (Homo sapiens),inactive
same,odorant receptor agonist call,OR1N1 (Homo sapiens),inactive
